MC4R antag cAMP: antagonists of human melanocortin 4 receptor (MC4R); P32245; inhibition, % at 6.5 µM; MC4R-expressing cells, MTII-stimulated cAMP, LANCE TR-FRET; 360,000 compounds, 0.48% hits;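 active = inhibition above its plate's cutoff, the mean of tested wells on that plate plus 3 SD, cut at about 29% in these data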;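 also: 0% = Melanotan II alone and 100% = Melanotan II plus saturating MCL0020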
Target sequence (P32245 whole entry, looked up): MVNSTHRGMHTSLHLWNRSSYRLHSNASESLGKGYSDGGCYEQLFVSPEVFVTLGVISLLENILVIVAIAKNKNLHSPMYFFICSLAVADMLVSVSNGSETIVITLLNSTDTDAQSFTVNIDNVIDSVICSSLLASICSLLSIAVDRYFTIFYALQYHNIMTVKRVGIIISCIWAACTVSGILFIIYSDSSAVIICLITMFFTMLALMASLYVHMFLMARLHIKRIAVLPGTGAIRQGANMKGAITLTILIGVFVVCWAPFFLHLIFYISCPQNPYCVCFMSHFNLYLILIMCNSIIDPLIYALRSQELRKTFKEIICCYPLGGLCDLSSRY
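System: U2OS-MC4R stable cell line; Technique: Eu-cAMP/anti-cAMP TR-FRET, emission 671 nm; Repeats: single well per compound; Also added: Melanotan II; Dosing: one concentration, 6.5 µM nominal; Schedule: 30-min compound, 1-h challenge, 1-h detection, room temperature.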
Exocytosis inh: lytic granule exocytosis inhibition | TALL-104 LAMP-1 surface exposure, flow cytometry; cells stimulated with thapsigargin and PMA | inhibition, % at 10 µM | 360,000 compounds, 0.66% hits | AID 651702;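 active = inhibition above about 55%, limit read from the data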
EBI2 antag: antagonists of human EBI2 receptor; P32249; EBI2 beta-arrestin recruitment, luminescence, 7a,25-OHC stimulated; inhibition, % at 5 µM; 360,000 compounds, 0.81% hits; AID 651636; in the data active = inhibition above about 38%;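 also: enzyme fragment complementation signal reports receptor beta-arrestin coupling in cells; 0% = agonist plus DMSO wells and 100% = wells without agonist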
Target sequence (P32249 whole entry, looked up, the tested form may be a part): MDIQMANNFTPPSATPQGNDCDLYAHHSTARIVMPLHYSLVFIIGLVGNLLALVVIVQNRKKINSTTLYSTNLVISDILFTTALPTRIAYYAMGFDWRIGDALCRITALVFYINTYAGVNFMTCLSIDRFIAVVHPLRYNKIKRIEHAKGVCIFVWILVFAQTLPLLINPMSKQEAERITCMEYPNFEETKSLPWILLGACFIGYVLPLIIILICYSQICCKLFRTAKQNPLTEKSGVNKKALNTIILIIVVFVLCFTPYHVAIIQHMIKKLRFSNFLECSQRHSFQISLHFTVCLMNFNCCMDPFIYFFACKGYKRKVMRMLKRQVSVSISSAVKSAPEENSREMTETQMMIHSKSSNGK
MC4R ag barr: activates human MC4R beta-arrestin recruitment; P32245; U2OS MC4R beta-arrestin complementation, luminescence; percent of melanotan II response, DMSO zero; activation, % at 8.9 µM; 360,000 compounds, 0.98% hits; AID 540308;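 active = activation above a per-plate cutoff, the mean activation of sample wells on that plate plus 3 SD, cut at about 8% in these data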
Myeloid diff MLP: myeloid differentiation induction; calls only at 10 µM; 360,000 compounds, 1% hits; ER-HoxA9 myeloid progenitors, lysozyme-GFP differentiation, flow cytometry; AID 624256;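 active = normalized GFP-positive differentiation at or above the plate's own cutoff, the solvent-only control mean plus 3 SD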;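 also: cells exposed to compound for four days before flow analysis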
MC4R barr conf: human MC4R beta-arrestin agonism confirmation; shares compounds with MC4R ag barr; U2OS MC4R beta-arrestin recruitment, luminescence; scaled DMSO 0%, Melanotan II 100%; activation, % at 8.9 µM; 2,400 compounds, 31% hits;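 active = mean activation across replicates above the hit cutoff set in the earlier primary screen, cut at about 8% in these data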
MOR DOR agonist: OPRM1-OPRD1 heterodimer agonism counter-screen | 2,400 compounds, 5.8% hits | activation, % at 9.2 µM | U2OS PathHunter beta-arrestin, beta-gal luminescence; percent of deltorphin B response, DMSO zero | shares compounds with MC4R ag barr;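 active = mean activation across replicates exceeds the hit threshold derived in the earlier primary screen, cut at about 18% in these data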;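 also: 100% = deltorphin B at 0.9 µM final and 0% = DMSO alone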
The depositor's hits bear a star; i = inactive; ? = inconclusive; nt = not tested or not shown. The list is not random: actives were taken first. Their share in the collection is about 3.7%.

SMILES | MC4R antag cAMP | Exocytosis inh | EBI2 antag | MC4R ag barr | Myeloid diff MLP | MC4R barr conf | MOR DOR agonist
CCCc1c(C(=O)Nc2ccc(C(F)(F)F)cc2)cnn1-c1ccccc1 | -3.2 | -2.0 | -9.4 | 10.4* | i | -3.9 | 5.5
COc1ccc2c(c1C)CCC(C)(C#N)C2=O (centres undefined) | -4.5 | -3.3 | 9.4 | -0.4 | i | nt | nt
CCc1noc(C)c1C(=O)NNC(=O)c1ccccc1Cl | 10.9 | -2.9 | 6.8 | -1.3 | i | nt | nt
O=C(O)c1ccc(N2CCCCCC2)c(N2C(=O)c3ccccc3C2=O)c1 | 7.0 | -2.3 | 11.8 | -1.3 | i | nt | nt
CCC(=O)Nc1cccc(NC(=S)NC(=O)c2ccccc2)c1 | 2.1 | -5.0 | -8.7 | -1.7 | i | nt | nt
O=C(NCc1ccccc1)c1cc(C2CCCN(S(=O)(=O)c3ccccc3)C2)on1 (centres undefined) | 18.2 | -1.5 | -5.2 | -0.4 | i | nt | nt
CC(=O)N1C(C)(C)CC(=NOC(=O)c2ccc(C)cc2)CC1(C)C | 6.6 | -0.3 | 2.1 | -1.3 | i | nt | nt
O=C(NC(=S)Nc1ccc(S(=O)(=O)N2CCCCCC2)cc1)c1cccs1 | 4.4 | 6.3 | 31.8 | 12.8* | i | 9.4* | 4.6
COc1ccc(Cl)cc1NC(=O)Cc1c(F)cccc1Cl | 1.5 | 2.0 | 11.2 | 15.0* | i | -2.6 | 2.2
CC1Cc2ccccc2N1CC(=O)NCc1ccc2c(c1)OCO2 (centres undefined) | 1.4 | 1.5 | -2.1 | -1.6 | i | nt | nt
COc1ccc(OCCNc2cc(N3CCCCC3)ccc2[N+](=O)[O-])cc1 | 23.3 | 1.7 | 24.0 | -1.6 | i | nt | nt
COc1ccc(/C=C/C(=O)c2c(C)nc3ccccn23)cc1 | 7.2 | 0.3 | 5.5 | -0.3 | i | nt | nt
O=C(O)c1ccc(N/N=C2/CCCc3ccccc32)cc1 | 3.6 | 0.1 | -6.4 | 0.0 | i | nt | nt
O=C(NC(=S)NCCC1=CCCCC1)c1ccco1 | 9.8 | -2.6 | 3.8 | 10.1* | i | -0.9 | 6.6
Cc1cc(Br)ccc1SCC(=O)OC/C(O)=C(\C#N)c1nc2ccccc2[nH]1 | 20.5 | -0.4 | -14.8 | 12.5* | i | 2.6 | 2.3
O=C(Nc1ccc2c(c1)OCO2)c1nn(-c2ccccc2)c(=O)c2ccccc12 | 5.9 | -2.2 | 6.5 | 10.7* | i | -2.1 | 2.8
Cc1c(C(=O)Nc2nccs2)oc2c(Cl)cccc12 | -8.6 | 1.1 | -1.7 | 21.8* | i | 0.9 | 6.0
CC(C)=NNc1cnnc2ccc([N+](=O)[O-])cc12 | nt | 3.1 | -4.2 | nt | i | nt | nt
O=C(COC(=O)c1ccc2c(c1)C(=O)N(CCc1ccccc1)C2=O)Nc1ccc(OC(F)F)cc1 | 11.3 | -1.4 | -8.7 | 13.1* | i | 10.3* | 5.8
COc1ccc(N2CC(O)=C(c3nc(-c4ccc(F)cc4)cs3)C2=N)cc1Cl | 9.8 | -2.4 | 3.1 | 11.1* | i | 12.7* | 3.2
Cc1ccc(S(=O)(=O)Nc2cc(=O)[nH]c(SCc3ccc(Cl)cc3)n2)cc1 | 9.2 | 0.1 | -0.8 | 18.9* | i | 7.3 | 1.8
CSCC[C@H](NC(=O)Nc1ccc(Oc2ccccc2)cc1)C(=O)O | 3.6 | -1.7 | -7.0 | -2.9 | i | nt | nt
COC(=O)C1OC1c1cc([N+](=O)[O-])ccc1OC (centres undefined) | 0.0 | 2.4 | -6.8 | 2.3 | i | nt | nt
O=C(Nc1ccc(F)cc1)Nc1sccc1-c1nc2ccccc2s1 | 2.8 | 5.8 | 0.3 | 25.2* | i | 10.3* | 3.4
CCN(c1ccccc1)S(=O)(=O)c1cccc(C(=O)NCCOc2ccccc2OC)c1 | 7.3 | -4.6 | 8.0 | -3.1 | i | nt | nt
SMILES | MC4R antag cAMP | Exocytosis inh | EBI2 antag | MC4R ag barr | Myeloid diff MLP | MC4R barr conf | MOR DOR agonist
COc1cccc(Nc2nc(C(N)CCc3ccccc3)cs2)n1 (centres undefined) | -21.7 | -3.7 | -7.6 | 16.2* | i | 11.8* | 13.3
O=C(Cn1nc(-c2ccccc2)ccc1=O)Nc1ccc(NC(=O)c2ccccn2)cc1 | 9.1 | -1.3 | -3.2 | 13.8* | i | 21.9* | 22.4*
CC(=O)Nc1nnc(SCC(=O)c2ccc3c(c2)Cc2ccccc2-3)s1 | 19.7 | -2.4 | -2.7 | 11.9* | i | 6.1 | 1.8
CCCCCCCCC[n+]1cccc2c3ccccc3ccc21 | -12.4 | 56.0* | -29.0 | 12.8* | nt | 8.4* | 6.8
COc1cc([N+](=O)[O-])cc2cc(C(=O)N3CCCC3)c(=O)oc12 | 5.7 | -0.4 | -9.3 | 2.8 | ? | nt | nt
Cc1ccc(S(=O)(=O)NCc2ccccc2NS(=O)(=O)c2ccc(C)cc2)cc1 | nt | -9.7 | 1.7 | nt | i | nt | nt
CCCN(CCC)CCNC(=O)c1cc2c(-c3ccc(Cl)cc3)nn(C)c2s1 | -2.2 | 25.3 | -2.7 | 10.6* | ? | 9.0* | 9.3
COc1ccc(NC(=O)/C(C#N)=C/c2ccc[nH]2)c(OC)c1 | -3.4 | -0.1 | 4.5 | 10.5* | i | -2.0 | 12.0
N#Cc1ccc(-c2cccnc2)nc1SCc1ccc(Cl)cc1Cl | -13.5 | -0.4 | 19.5 | 18.2* | i | 5.5 | 4.1
Nc1c(C(=O)Nc2ccc(S(=O)(=O)N3CCCC3)cc2)sc2nc3ccc(OC(F)(F)F)cc3cc12 | 16.4 | -9.5 | -17.4 | 14.3* | i | 12.5* | 14.0
Cc1ccccc1-c1nc(-c2ccc(NC(=O)c3ccc(Br)o3)cc2)no1 | 5.3 | 1.5 | 19.9 | 30.1* | i | 21.4* | 4.4
CCOc1ccc(-c2nnc(NC(=O)Cc3cc(OC)c(OC)c(OC)c3)o2)cc1 | 4.2 | -0.9 | -9.8 | -2.3 | i | nt | nt
Cc1ccc(-c2cc(C(=O)N/N=C/c3c(C)nn(C)c3C)c3ccccc3n2)cc1C | 9.8 | -0.3 | -16.1 | 11.0* | i | 9.3* | 3.9
Cc1ccc(Oc2nnc(-c3ccccc3)cc2C#N)cc1 | 6.3 | 1.0 | -3.7 | 27.4* | i | 4.8 | 9.0
CC(NC(=O)C(=O)c1cn(CC(=O)N2CCOCC2)c2ccccc12)c1ccccc1 (centres undefined) | 15.3 | -5.2 | 2.7 | -2.7 | i | nt | nt
C[C@@H](N)C(=O)NC[C@H]1CC[C@H](C(=O)N[C@@H](Cc2ccccc2)C(=O)O)CC1 | 4.0 | -3.4 | -8.7 | -0.6 | i | nt | nt
Cc1cccc(/C=N/NC(=O)c2cc(Br)ccc2OCc2ccccc2)n1 | 8.9 | 36.0 | 12.7 | 13.3* | i | -3.5 | 4.9
CCC1(C)Cc2c(sc3nc(SCC(=O)c4ccccc4)[nH]c(=O)c23)CO1 (centres undefined) | 17.5 | 3.1 | -4.3 | 11.7* | i | -1.4 | 6.8
O=C(CCCCCn1c(SCC(=O)c2ccccc2)nc2ccccc2c1=O)NCc1ccco1 | 11.0 | -2.9 | 12.0 | 27.8* | i | 6.4 | 12.9

Screening data (PubChem BioAssay)
